Test results from publication PMC6097486 (International Journal of Biological Sciences, 2018).
Where no end group is shown, it is not given here.

Experiments:
[1] = test system: NSCLC; conditions: ref [7]-[9]; cited from earlier work
[2] = ref [10]; cited from earlier work
[3] = test system: FGFR1; assay: Competitive elution of phage clones by FGF2; format: binding; conditions: 2 µg/ml FGF2, RT 1 h, 450 nm
How it was run: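 Phage clones (2 × 10^11 pfu/well) and control vcsM13 phage incubated on FGFR1 at RT for 1 h. Competitive elution with FGF2 (2 µg/ml) at RT for 1 h. Detection with anti-M13 mAb (37°C, 1 h), then goat anti-mouse IgG-HRP (37°C, 30 min) and TMB substrate. Absorbance read at 450 nm.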

[4] = test system: FGFR1-ERK1/2 MAPK signaling pathway; assay: FGFR1-ERK1/2 MAPK signaling activation by FGF2; format: cell-based, human; conditions: stimulation with FGF2; A549 and NCI-H460 cells
How it was run: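 A549 and NCI-H460 cells (FGFR1-high human NSCLC) grown in DMEM/high glucose with 10% FBS at 37°C, 5% CO₂. Treatment 2 h; FGFR1 inhibitor PD173074 (100 nM) as positive control. Lysate protein (30 µg) run on 10% SDS-PAGE, transferred to PVDF, blocked in 8% nonfat milk/TBST. Probed for pFGFR1 and pERK1/2 (1:1000), normalised to β-actin.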

[5] = test system: CAM; assay: Chick chorioallantoic membrane; format: in vivo; conditions: FGF2 10 ng/ml alone, 24 h
How it was run: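 Test peptide applied with FGF2 (10 ng/ml) onto the CAM surface on day 8 of egg incubation. Incubation continued for 24 h, then the CAM surface was photographed to assess angiogenesis.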

[6] = test system: A549 cells; assay: Tube formation assay on matrigel, A549 cells; format: cell-based, human; conditions: FGF2 10 ng/ml alone, 6 h, versus control (###P < 0.001)
[7] = Gross toxicity and body weight in A549 xenograft nude mice; format: in vivo, BALB/cA nude mice; conditions: 5 mg/kg/day i.p., 28 days
How it was run: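 Female athymic nu/nu BALB/cA mice, 7 weeks old, SPF housing, received subcutaneous A549 cells (2 × 10^6 cells in 200 μL saline, mixed 1:1 with matrigel) into upper and lower back. Two days later, test compound in saline was given i.p. for 28 days; controls got the same volume of saline. Body weight was recorded weekly.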

[8] = target: T1, human FGFR1 protein (human, UniProt P11362 22-376); assay: SPR
T1 sequence (looked up): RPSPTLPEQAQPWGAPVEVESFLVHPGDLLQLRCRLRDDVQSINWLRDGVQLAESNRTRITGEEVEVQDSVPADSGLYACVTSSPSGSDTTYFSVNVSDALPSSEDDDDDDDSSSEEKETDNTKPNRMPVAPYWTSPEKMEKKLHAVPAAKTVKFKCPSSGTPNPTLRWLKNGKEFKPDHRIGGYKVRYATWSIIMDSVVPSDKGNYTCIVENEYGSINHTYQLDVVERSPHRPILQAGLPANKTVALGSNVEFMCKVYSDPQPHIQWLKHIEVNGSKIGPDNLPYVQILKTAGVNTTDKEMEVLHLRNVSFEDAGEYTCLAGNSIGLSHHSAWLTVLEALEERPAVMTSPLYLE

Molecule: COc1cc(OC)cc(-c2cc3cnc(N)nc3nc2NC(=O)NC(C)(C)C)c1 [PD166866]
- growth of NSCLC [1]: suppress the growth of NSCLC

Molecule: CCN(CC)CCCCNc1ncc2cc(-c3cc(OC)cc(OC)c3)c(NC(=O)NC(C)(C)C)nc2n1 [PD173074]
- toxicity / clinical progress [2]: failed to enter phase II clinical trials due to their high toxicities
- growth of NSCLC [1]: suppress the growth of NSCLC

Molecule: Cc1c[nH]c(/C=C2\C(=O)Nc3ccccc32)c1CCC(=O)O [SU5402]
- toxicity / clinical progress [2]: failed to enter phase II clinical trials due to their high toxicities
- growth of NSCLC [1]: suppress the growth of NSCLC

Molecule: FGF2: Specific ligand of FGFR1 (PeproTech)
- elution efficiency for the phage clones [3]: high elution efficiency
- activation of FGFR1-ERK1/2 MAPK signaling pathway [4]: evident
- angiogenesis [5]: significantly induce angiogenesis
- tube formation [6]: significantly induce tube formation

Molecule: FHDAWPNLSKSS [R1-P2]
- toxicity observed ([7]; n = 5): no remarkable toxicity observed
- abnormal gross phenotypes including weight loss ([7]; n = 5, body weight recorded weekly): no signs of abnormal gross phenotypes including weight loss

Molecule: FHDAWPNLSKSS [peptide R1-P2]
- Kd [8]: ~154 nM
